# Neddyl block: blocks human cullin neddylation | TR-FRET cullin neddylation, biochemical | inhibition, % at 25 µM | AID 651699 | P61081+Q13564 | actives 0.58% (n = 360,000); in the data active = inhibition above about 36%
# HNF4A DNA FP: change in binding of human HNF4 alpha to DNA | P41235 | HNF4a-FITC DNA binding, fluorescence polarization, 1 h | activity change, % at 10 µM | actives 0.3% (n = 360,000) | AID 1224865; in the data active = activity change above about 30%, passing the limit was not always enough
# CSN deneddyl inh: blocks human CSN-mediated cullin deneddylation. Q92905. Purified CSN, SCF-Nedd8-OG deneddylation, fluorescence polarization. inhibition, % at 12.5 µM. actives 0.38% (n = 360,000). AID 651999;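 active = pattern-corrected inhibition above about 35%, with an unprinted fluorescence ratio check between 0.5 and 1.5, limit read from the data, passing the limit was not always enough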
# Target sequence (Q92905 whole entry, looked up, one chain of several): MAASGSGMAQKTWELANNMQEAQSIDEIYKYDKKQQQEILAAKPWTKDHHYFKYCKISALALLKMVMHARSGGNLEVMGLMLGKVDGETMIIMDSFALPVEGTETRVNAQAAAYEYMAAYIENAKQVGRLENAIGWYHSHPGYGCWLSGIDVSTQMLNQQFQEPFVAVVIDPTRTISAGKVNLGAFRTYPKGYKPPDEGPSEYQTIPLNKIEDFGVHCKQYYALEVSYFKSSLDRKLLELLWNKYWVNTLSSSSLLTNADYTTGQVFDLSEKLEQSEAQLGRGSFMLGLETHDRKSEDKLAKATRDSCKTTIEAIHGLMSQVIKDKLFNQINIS
#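 Assay system: HEK293T-derived human Csn5 enzyme; quantity: 0.24 nM enzyme; medium: Tris/NaCl/DTT buffer, pH 7.5; also added: substrate SCFSkp2-Nedd8OG, 10 nM; doses: 12.5 µM compound; schedule: 90 min reaction at room temperature; signal: FP; read-out: % inhibition of substrate cleavage by Csn5; benchmarks: substrate-only high control, full reaction low control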
# TPT1 inhibitor: inhibitors of Candida albicans tRNA 2'-phosphotransferase TPT1; recombinant caTPT1, FP RNA substrate dephosphorylation; inhibition, % at 5 µM; actives 0.81% (n = 300,000); AID 1962;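 active = inhibition above the mean of all tested compounds plus 3 SD, set per screening campaign, cut at about 24% in these data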
# Rin1 Abl inh: human Rin1-Abl interaction inhibition; TR-FRET Rin1/Abl binding, biochemical; inhibition, % at 7.35 µM; actives 0.4% (n = 360,000); in the data active = inhibition above about 5%, passing the limit was not always enough
# Rpn11 inh: Rpn11 (human) deubiquitinase inhibition. inhibition, % at 20 µM. O00487. actives 0.59% (n = 360,000). human 26S proteasome, Ub4-pepOG fluorescence polarization; 20S core pre-blocked with epoxomicin;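 active = inhibition at 20 µM, scaled to each plate's controls, above about 33%, limit read from the data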
# Target sequence (O00487 whole entry, looked up): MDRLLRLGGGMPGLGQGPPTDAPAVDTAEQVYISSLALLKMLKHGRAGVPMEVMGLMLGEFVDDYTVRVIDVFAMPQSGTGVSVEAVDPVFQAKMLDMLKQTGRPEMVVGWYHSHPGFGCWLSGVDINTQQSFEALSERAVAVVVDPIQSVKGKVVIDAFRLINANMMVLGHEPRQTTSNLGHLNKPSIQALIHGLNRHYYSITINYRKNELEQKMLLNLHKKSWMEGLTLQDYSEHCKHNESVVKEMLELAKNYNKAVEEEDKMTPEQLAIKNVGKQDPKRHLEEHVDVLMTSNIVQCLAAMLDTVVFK
# Neddyl conf: confirmation of human cullin neddylation inhibitors; shares compounds with Neddyl block; TR-FRET cullin neddylation biochemical assay; calls only at 25 µM; actives 13% (n = 1,800); in the data active = inhibition above about 40%;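 also: neddylation substrate is the cullin 1 ring ligase complex with SKP2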
# Numbers stand for hits; 0 = inactive; - = no result given; + = active, no number; ! = not confirmed by another sample. Most compounds without a hit are left out; they make up all but 2.4% or so of the library.
SMILES,Neddyl block,HNF4A DNA FP,CSN deneddyl inh,TPT1 inhibitor,Rin1 Abl inh,Rpn11 inh,Neddyl conf
Cc1ccc(Cn2c(Cc3ccccc3)nc3ccccc32)cc1,0,0,0,0,0,0,-
COc1ccc(NC(=O)CC2(CC(=O)O)CCCC2)cc1,0,0,0,0,0,0,-
CCOc1cc(NC(=O)C2CC2)c(OCC)cc1NC(=O)c1ccccc1OCC,50,0,0,0,0,0,-
O=S(=O)(NCc1ccccc1F)NCc1ccccc1F,0,0,0,0,0,0,-
O=C(Cn1nc(-c2ccco2)ccc1=O)Nc1cc(Cl)ccc1Cl,47,0,0,0,0,0,0
Cc1ccc(CN(C(=O)c2csnn2)C(C(=O)NC2CCCC2)c2ccco2)cc1 (stereo not drawn),0,0,0,0,0,0,-
Cc1cc(/C=C2/C(=N)N3C(c4ccccc4)=CSC3=NC2=O)c(C)n1-c1ccc(Cl)cc1,0,0,0,-,0,0,-
CN(C)c1ccc(/C=N/NC(=O)Cn2nnc3ccccc32)cc1,40.3,0,0,0,0,0,0
CN(C)c1ccc(/C=N/NC(=O)CCCCCNC(=O)c2ccccc2)cc1,42.5,0,0,0,0,0,+
COc1cc(-c2cc3nc(C)c(C)c(=O)n3[nH]2)cc(OC)c1OC,42,0,0,0,0,0,0
c1ccc(Cn2c(-c3ccccc3)nc3nc4ccccc4nc32)cc1,44,0,0,0,0,0,0
CCc1ccc(OCC(=O)N/N=C/c2cc([N+](=O)[O-])ccc2N2CCCCCC2)cc1,0,0,0,0,0,0,-
O=C(COc1ccc(/C=N/NC(=O)c2ccccc2O)cc1)Nc1ccc([N+](=O)[O-])cc1,0,0,42.8,0,0,0,-
COc1ccccc1/C=C1\SC(=S)N(Nc2nc(C)cc(C)n2)C1=O,0,0,0,0,0,0,-
Cc1snc(SCc2cccc(Cl)c2)c1C#N,0,0,0,0,0,0,-
Cc1cc(C)n(-c2ccc3nnc(C)n3n2)n1,36,0,0,0,0,0,0
Nc1ccc(C(=O)N/N=C2\CCCc3c2[nH]c2ccccc32)cc1,45,0,0,0,0,0,0
Cc1cc(C=O)c(C)c2c1[nH]c1ccccc12,40,0,0,-,0,0,0
Cc1ccc(C)c(S(=O)(=O)C(C#N)c2nc3ccccc3nc2N2CC(C)OC(C)C2)c1 (stereo not drawn),42.6,0,0,0,0,0,0
C=C(Cl)COc1ccc2c(CC)cc(=O)oc2c1,42,0,0,0,0,0,0
CCOC(=O)C1=C(C)NC(C)=C(C(=O)OCC)C1C(=O)OCC(N)=O,0,0,0,0,0,0,-
COc1ccc(/C=C/C(=O)NCCCc2ccccc2)cc1,0,0,0,0,0,0,-
CN(C)CCN(Cc1ccccc1)C(=O)C1CCN(c2ncnc3c2nc2n3CCCCC2)CC1,43,0,0,0,0,0,0
Cc1ccc(NC(=O)COC(=O)c2ccc(S(=O)(=O)NCc3ccco3)cc2)cc1,0,0,0,-,0,0,-
COC(=O)Cc1c(C)nc2nc(-c3ccc(OC)cc3)[nH]n2c1=O,-,0,0,0,0,0,-
SMILES,Neddyl block,HNF4A DNA FP,CSN deneddyl inh,TPT1 inhibitor,Rin1 Abl inh,Rpn11 inh,Neddyl conf
CSc1ccc(/C=C/C(=O)OCC(=O)NCC2CCCO2)cc1 (stereo not drawn),66,0,0,-,0,0,-
COc1ccc(/C=C/C(=O)c2ccc(OC)cc2OC)c(OC)c1,0,0,0,0,0,0,-
NC(=O)CCC(=O)N1CCCC(C(=O)c2ccc3c4c(cccc24)CC3)C1 (stereo not drawn),44.3,0,0,0,0,0,0
Cc1ccc2nc(SCC(=O)N3CCCCC3)nc(=O)n2c1,0,0,0,0,0,0,-
COc1ccc(C2(O)CC3CCC(C2)N3c2nc(C)cc(C)c2C#N)cc1 (stereo not drawn),38,0,0,0,0,0,0
CCOc1ccc(NC(=O)CCC(=O)NNC(=O)c2cccc([N+](=O)[O-])c2)cc1,0,0,0,-,0,0,-
CS(=O)(=O)NN1C(=O)c2ccccc2NC1c1cccc(O)c1 (stereo not drawn),-,0,0,0,0,0,-
O=C(NC1CC1)c1ccc(Cl)c(S(=O)(=O)N2CCOCC2)c1,0,0,0,0,0,0,-
O=C(COc1ccc2c(c1)oc(=O)c1ccccc12)NCCN1CCOCC1,-,0,0,0,0,0,-
CC1(C)Nc2ccccc2C(=O)N1NC(=O)c1ccccc1,39,0,0,0,0,0,0
O=C(OCc1nnn(Cc2ccccc2)c1-c1c(COC(=O)c2ccccc2)nnn1Cc1ccccc1)c1ccccc1,0,0,0,0,0,0,-
CS(=O)(=O)N(CC(=O)N1CCc2ccccc2C1)c1ccccc1F,0,0,0,0,0,0,-
COc1ccc(CCNC(=O)CCn2c(=O)c3cccn3c3cccnc32)cc1OC,0,0,0,0,0,0,-
O=C(CSc1ccc2nnc(-c3ccccn3)n2n1)Nc1ccccc1,0,0,0,0,0,0,-
CCOc1c(C)cc(-c2ncccc2O)cc1C,45.2!,0,0,0,0,0,0
CCSC1=C(C#N)C(c2ccc(C)o2)CC(=O)N1 (stereo not drawn),40,0,0,0,0,0,0
CCN(CC)CCCN(Cc1cc2cc3c(cc2[nH]c1=O)OCO3)C(=S)NCc1ccco1,41,0,0,0,0,0,0
CC(C)Oc1ccc(C(=O)Nc2ccc(N3CCCCC3)cc2)cc1,0,82.4,0,0,0,0,-
O=c1c(O[C@@H]2O[C@H](CO)C(O)C2O)c(-c2ccc(O)c(O)c2)oc2cc(O)cc(O)c12 (stereo partly drawn),0,0,0,-,0,0,-
Cc1ccccc1NC(=O)NNC(=O)c1ccc2ccccc2c1O,42,0,0,0,0,0,+
COc1cc(-c2cc(-c3ccccc3)nc(SCC(=O)O)c2C#N)cc(OC)c1OC,0,0,0,0,0,0,-
COc1ccc(-c2nn(-c3ccccc3)cc2C2CC(c3cccs3)=NN2C(=O)CCCC(=O)O)cc1 (stereo not drawn),47,0,0,0,0,0,0
CCOC(=O)C1CCN(C2=NC(=O)/C(=C/c3ccc(Cl)cc3)S2)CC1,0,0,0,0,0,0,-
Cc1ccc(-c2nn(-c3ccccc3)cc2C2CC(c3cccs3)=NN2C(=O)CCCC(=O)O)cc1 (stereo not drawn),-,0,0,0,0,0,-
CCOc1ccc(S(=O)(=O)Nc2ccccc2C(=O)NCc2ccco2)cc1,45,0,0,0,0,0,0
N#Cc1c2c(c(NCCOCCO)n3c1nc1ccccc13)CCCC2,48.7,0,0,0,0,0,+
O=C(O)C1CCN(C(=O)COc2ccc3c4c(c(=O)oc3c2)CCC4)CC1,42.2,0,0,0,0,0,0
O=C(Nc1ccc2nc(-c3cccs3)c(-c3cccs3)nc2c1)N1CCOCC1,-,0,0,0,0,47,-
O=c1oc2ccccc2nc1/C=C(\O)c1ccc(Br)cc1,0,0,0,0,0,0,-
C[C@H](CO)N1C[C@H](C)[C@@H](CN(C)S(=O)(=O)c2ccc(F)cc2)Oc2ccc(NS(=O)(=O)c3ccccc3)cc2C1=O,0,0,0,-,0,0,-
